In the M2OR odorant receptor database:
Residue numbers refer to the chain shown, from its start.

Assays:
Settings in all cases: stereoisomer not certain
OR2A1 T73A R74C S168C = test system: T1, OR2A1 T73A R74C S168C
T1 sequence (whole entry): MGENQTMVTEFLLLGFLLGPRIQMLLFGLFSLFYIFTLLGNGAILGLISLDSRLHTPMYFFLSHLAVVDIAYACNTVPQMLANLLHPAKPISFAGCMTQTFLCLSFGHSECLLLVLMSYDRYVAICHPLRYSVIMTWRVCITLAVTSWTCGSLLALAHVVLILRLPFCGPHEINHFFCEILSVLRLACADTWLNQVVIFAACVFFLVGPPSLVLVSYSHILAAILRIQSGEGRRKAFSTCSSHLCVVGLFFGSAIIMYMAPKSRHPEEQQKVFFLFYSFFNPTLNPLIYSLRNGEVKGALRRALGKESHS
Summary of the method: (§1)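 Values were gathered from published papers (main text and supplementary material), with extra details requested from the original authors when needed, and checked for typos and inconsistencies. Each receptor–molecule pair is called responsive (active) if the original authors judged the measured signal statistically different from baseline, and non-responsive (inactive) otherwise. Assay methods varied by source, often transient mammalian cell-line luciferase assays. Recorded details include cell line, G-protein, co-transfected protein and tags.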

OR2A12 (Homo sapiens) = molecular target: T2, OR2A12 (Homo sapiens) (UniProt Q8NGT7)
T2 sequence (whole entry): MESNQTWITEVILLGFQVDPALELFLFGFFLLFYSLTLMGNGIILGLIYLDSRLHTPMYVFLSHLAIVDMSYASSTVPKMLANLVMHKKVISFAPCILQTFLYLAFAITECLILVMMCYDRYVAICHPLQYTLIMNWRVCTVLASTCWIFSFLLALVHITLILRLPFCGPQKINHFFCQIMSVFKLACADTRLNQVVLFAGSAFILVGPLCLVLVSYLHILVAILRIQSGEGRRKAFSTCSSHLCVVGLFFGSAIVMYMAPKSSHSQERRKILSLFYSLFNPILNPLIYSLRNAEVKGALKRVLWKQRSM
Summary of the method: as §1

OR2A14 (Homo sapiens) = molecular target: T3, OR2A14 (Homo sapiens) (UniProt Q96R47)
T3 sequence (whole entry): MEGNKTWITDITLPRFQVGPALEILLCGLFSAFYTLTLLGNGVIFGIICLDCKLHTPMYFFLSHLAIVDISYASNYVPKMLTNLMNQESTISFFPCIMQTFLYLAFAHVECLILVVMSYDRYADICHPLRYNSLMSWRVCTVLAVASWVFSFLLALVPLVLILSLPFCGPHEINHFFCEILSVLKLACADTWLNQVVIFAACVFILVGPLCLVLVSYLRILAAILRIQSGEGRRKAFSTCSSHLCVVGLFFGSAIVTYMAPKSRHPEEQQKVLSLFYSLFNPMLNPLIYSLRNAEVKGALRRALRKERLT
Summary of the method: as §1

OR2A2 (Homo sapiens) = molecular target: T4, OR2A2 (Homo sapiens) (UniProt Q6IF42)
T4 sequence (whole entry): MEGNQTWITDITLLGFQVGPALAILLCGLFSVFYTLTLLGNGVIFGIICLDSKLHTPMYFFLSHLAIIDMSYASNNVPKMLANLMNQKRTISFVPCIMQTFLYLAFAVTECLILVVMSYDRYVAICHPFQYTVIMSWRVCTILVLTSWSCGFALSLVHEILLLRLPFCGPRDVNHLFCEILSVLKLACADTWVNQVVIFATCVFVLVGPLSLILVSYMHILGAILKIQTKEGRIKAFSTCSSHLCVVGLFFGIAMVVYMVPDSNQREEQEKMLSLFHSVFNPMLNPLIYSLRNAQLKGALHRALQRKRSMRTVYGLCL
Summary of the method: as §1

OR2A25 (Homo sapiens) = molecular target: T5, OR2A25 (Homo sapiens) (UniProt A4D2G3)
T5 sequence (whole entry): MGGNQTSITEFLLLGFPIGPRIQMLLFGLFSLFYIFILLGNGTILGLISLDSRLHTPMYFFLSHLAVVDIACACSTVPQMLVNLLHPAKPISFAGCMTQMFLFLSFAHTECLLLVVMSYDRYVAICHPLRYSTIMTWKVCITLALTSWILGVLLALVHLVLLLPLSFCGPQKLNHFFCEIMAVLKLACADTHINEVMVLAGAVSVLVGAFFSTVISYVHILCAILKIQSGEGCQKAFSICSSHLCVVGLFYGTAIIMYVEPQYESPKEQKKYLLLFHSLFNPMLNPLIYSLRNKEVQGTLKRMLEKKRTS
Summary of the method: as §1

OR2A2 = test system: T6, OR2A2
T6 sequence (whole entry): T4 sequence (whole entry) with F280L
Summary of the method: as §1

OR2A4 (Homo sapiens) = molecular target: T7, OR2A4 (Homo sapiens) (UniProt O95047)
T7 sequence (whole entry): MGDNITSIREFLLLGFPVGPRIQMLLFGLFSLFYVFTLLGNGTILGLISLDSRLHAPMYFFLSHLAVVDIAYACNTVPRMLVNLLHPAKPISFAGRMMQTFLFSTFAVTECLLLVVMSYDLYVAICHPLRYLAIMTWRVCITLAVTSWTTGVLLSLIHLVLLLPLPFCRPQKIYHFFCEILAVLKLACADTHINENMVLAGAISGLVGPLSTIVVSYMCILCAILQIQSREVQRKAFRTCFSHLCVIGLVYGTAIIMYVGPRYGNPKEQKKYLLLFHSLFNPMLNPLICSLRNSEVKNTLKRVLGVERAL
Summary of the method: as §1

OR2A5 (Homo sapiens) = molecular target: T8, OR2A5 (Homo sapiens) (UniProt Q96R48)
T8 sequence (whole entry): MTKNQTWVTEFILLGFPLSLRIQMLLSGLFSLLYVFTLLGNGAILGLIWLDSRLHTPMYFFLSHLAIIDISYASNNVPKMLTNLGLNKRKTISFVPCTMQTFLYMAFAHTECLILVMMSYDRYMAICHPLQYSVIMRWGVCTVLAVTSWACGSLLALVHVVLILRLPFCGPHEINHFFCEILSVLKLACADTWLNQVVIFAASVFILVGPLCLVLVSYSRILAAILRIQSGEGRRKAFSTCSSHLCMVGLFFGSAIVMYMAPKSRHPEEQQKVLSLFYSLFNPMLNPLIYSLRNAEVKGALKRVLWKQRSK
Summary of the method: as §1

OR2A5 I126V A202S A255T = test system: T9, OR2A5 I126V A202S A255T
T9 sequence (whole entry): T8 sequence (whole entry) with I126V, A202S, A255T
Summary of the method: as §1

OR2A7 (Homo sapiens) = molecular target: T10, OR2A7 (Homo sapiens) (UniProt Q96R45)
T10 sequence (whole entry): T7 sequence (whole entry) with R9T, R238C, V250F
Summary of the method: as §1

OR2A7 = test system: T11, OR2A7
T11 sequence (whole entry): T7 sequence (whole entry) with R238C, V250F
Summary of the method: as §1

OR2AE1 (Homo sapiens) = molecular target: T12, OR2AE1 (Homo sapiens) (UniProt Q8NHA4)
T12 sequence (whole entry): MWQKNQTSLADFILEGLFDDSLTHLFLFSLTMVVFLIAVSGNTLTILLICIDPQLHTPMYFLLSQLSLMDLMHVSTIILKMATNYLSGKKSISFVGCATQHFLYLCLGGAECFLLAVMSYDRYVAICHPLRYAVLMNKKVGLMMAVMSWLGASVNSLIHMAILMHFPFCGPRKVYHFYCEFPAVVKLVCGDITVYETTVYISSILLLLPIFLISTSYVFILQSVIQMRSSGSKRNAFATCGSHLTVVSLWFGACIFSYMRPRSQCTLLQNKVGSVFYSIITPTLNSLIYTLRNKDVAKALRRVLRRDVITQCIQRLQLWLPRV
Summary of the method: as §1

OR2AG1 (Homo sapiens) = molecular target: T13, OR2AG1 (Homo sapiens) (UniProt Q9H205)
T13 sequence (whole entry): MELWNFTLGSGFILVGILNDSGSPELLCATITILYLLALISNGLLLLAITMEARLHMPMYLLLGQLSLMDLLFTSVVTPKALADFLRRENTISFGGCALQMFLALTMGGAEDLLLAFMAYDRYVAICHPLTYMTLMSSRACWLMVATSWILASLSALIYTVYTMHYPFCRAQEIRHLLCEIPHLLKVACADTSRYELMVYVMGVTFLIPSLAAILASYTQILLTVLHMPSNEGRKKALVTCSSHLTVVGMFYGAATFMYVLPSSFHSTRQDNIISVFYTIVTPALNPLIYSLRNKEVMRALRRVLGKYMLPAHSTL
Summary of the method: as §1

OR2AG2 (Homo sapiens) = molecular target: T14, OR2AG2 (Homo sapiens) (UniProt A6NM03)
T14 sequence (whole entry): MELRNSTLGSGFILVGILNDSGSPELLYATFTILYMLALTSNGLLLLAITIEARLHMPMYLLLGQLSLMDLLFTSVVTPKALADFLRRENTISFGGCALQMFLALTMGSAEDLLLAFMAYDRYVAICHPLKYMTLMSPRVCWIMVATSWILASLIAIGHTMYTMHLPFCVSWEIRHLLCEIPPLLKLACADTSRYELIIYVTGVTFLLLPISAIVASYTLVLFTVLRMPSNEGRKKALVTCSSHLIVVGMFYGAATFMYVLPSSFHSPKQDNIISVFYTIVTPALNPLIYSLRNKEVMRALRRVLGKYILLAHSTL
Summary of the method: as §1

OR2AK2 (Homo sapiens) = molecular target: T15, OR2AK2 (Homo sapiens) (UniProt Q8NG84)
T15 sequence (whole entry): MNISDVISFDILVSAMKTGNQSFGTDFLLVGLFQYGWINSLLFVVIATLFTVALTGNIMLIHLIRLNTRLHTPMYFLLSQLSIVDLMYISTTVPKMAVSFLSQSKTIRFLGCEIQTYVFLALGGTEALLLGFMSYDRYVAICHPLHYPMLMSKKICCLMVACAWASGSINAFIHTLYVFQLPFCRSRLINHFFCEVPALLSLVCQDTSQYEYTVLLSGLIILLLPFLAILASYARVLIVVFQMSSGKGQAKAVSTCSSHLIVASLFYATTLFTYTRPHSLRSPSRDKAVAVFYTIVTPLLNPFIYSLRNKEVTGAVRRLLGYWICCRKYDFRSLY
Summary of the method: as §1

OR2AP1 (Homo sapiens) = molecular target: T16, OR2AP1 (Homo sapiens) (UniProt Q8NGE2)
T16 sequence (whole entry): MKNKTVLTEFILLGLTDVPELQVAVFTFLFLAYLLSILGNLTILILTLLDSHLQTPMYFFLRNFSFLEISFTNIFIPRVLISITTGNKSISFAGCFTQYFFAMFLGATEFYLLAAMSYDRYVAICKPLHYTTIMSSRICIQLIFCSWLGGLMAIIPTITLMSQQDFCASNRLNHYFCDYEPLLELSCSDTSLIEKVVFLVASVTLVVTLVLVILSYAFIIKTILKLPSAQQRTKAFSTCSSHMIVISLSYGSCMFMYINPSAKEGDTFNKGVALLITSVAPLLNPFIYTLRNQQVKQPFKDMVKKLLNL
Summary of the method: as §1

OR2AT4 (Homo sapiens) = molecular target: T17, OR2AT4 (Homo sapiens) (UniProt A6NND4)
T17 sequence (whole entry): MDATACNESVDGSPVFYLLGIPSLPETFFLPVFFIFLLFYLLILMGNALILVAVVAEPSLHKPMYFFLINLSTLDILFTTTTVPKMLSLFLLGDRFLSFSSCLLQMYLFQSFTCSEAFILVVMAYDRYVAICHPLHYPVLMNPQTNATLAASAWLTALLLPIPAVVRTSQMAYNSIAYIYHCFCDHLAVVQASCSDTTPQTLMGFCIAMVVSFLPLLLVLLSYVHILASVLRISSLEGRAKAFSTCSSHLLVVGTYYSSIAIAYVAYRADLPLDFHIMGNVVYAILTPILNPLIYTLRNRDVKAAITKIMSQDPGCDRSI
Summary of the method: as §1

OR2B11 (Homo sapiens) = molecular target: T18, OR2B11 (Homo sapiens) (UniProt Q5JQS5)
T18 sequence (whole entry): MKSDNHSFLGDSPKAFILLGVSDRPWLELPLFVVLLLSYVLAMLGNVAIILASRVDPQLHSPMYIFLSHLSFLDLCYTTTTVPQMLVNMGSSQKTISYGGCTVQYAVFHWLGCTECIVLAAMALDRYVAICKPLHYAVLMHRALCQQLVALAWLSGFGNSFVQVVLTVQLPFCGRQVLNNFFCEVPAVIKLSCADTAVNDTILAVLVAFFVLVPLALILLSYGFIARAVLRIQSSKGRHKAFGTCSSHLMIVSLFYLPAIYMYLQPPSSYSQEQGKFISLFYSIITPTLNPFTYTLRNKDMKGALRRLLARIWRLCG
Summary of the method: as §1

OR2B2 (Homo sapiens) = molecular target: T19, OR2B2 (Homo sapiens) (UniProt Q9GZK3)
T19 sequence (whole entry): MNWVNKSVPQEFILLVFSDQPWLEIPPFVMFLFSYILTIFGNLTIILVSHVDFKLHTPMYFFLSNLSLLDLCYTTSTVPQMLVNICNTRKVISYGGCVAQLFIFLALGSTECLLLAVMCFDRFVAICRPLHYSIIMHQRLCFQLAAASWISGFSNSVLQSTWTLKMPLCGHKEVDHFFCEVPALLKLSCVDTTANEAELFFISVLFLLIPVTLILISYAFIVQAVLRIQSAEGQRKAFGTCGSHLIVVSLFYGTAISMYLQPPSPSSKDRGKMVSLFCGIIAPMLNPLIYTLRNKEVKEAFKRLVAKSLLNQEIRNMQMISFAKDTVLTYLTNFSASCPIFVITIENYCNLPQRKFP
Summary of the method: as §1

OR2AJ1 (Homo sapiens) = molecular target: T20, OR2AJ1 (Homo sapiens) (UniProt Q8NGZ0)
T20 sequence (whole entry): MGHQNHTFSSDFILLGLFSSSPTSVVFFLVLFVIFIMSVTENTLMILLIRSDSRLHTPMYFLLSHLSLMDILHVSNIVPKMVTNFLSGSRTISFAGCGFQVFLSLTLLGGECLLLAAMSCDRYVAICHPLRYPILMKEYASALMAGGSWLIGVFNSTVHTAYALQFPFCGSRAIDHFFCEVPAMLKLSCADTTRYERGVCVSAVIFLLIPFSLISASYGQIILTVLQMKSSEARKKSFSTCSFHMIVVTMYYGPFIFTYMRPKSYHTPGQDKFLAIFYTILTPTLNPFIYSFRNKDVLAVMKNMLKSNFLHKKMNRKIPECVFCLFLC
Summary of the method: as §1

Measured: odorant receptor agonist call

CC1=C(O)C(=O)C(C)O1 (configuration not stated)
not listed: OR2AJ1 (Homo sapiens)
inactive: all other assays above

CCCCCCCCCCCCCC(=O)OCC
inactive: OR2A7 (Homo sapiens)

CCCC(=O)CC
inactive: OR2A7 (Homo sapiens)

CCC(C)CO (configuration not stated)
inactive: OR2A7 (Homo sapiens)

CC1=C(O)C(=O)OC1C (configuration not stated)
not listed: OR2AJ1 (Homo sapiens)
inactive: all other assays above

CCCCCCCCCCCCCCCC(=O)OC
inactive: OR2A7 (Homo sapiens)

CCC(S)C(C)CO (configuration not stated)
not listed: OR2A1 T73A R74C S168C | OR2A2 | OR2A5 I126V A202S A255T | OR2A7
inactive: all other assays above

CCCC(S)CCOC(C)=O (configuration not stated)
not listed: OR2AJ1 (Homo sapiens)
inactive: all other assays above
